The target in assay [1] is T1, Beta-secretase 1 (Homo sapiens, UniProt P56817). Kind of assay: Inhibition of human recombinant BACE1 at 0.2 uM by FRET assay. In outline:
(§1)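 Single-point screen of BACE1 inhibition, run first at the higher concentration and then at the lower one. Read-out is percent inhibition.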

Assay [2] deals with T1, Beta-secretase 1. Kind of assay: Inhibition of human recombinant BACE1 at 2 uM by FRET assay. In outline: as §1
For assay [3], the target named is T1, Beta-secretase 1. The experiment in a line: Inhibition of human recombinant BACE1 by FRET assay.

T1 sequence (P56817 whole entry): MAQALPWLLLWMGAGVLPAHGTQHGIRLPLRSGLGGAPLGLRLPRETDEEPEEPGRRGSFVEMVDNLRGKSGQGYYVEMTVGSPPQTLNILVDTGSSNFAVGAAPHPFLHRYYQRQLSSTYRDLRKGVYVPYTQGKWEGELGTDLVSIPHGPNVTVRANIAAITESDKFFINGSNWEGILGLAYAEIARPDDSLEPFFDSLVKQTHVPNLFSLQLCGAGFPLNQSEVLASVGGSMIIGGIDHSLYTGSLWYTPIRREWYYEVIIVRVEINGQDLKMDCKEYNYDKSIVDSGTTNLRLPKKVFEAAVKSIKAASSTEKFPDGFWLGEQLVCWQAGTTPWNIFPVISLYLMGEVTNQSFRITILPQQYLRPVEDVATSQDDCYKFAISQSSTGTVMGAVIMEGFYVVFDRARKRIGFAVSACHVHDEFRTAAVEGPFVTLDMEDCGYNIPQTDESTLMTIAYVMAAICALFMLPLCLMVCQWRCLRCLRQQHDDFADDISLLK

For `CC(C)C[C@H](NC(=O)[C@@H](NC(=O)[C@@H](N)CNC(=O)c1cc(O)ccc1O)C(C)C)C(=O)N[C@@H](Cc1ccccc1)[C@@H](O)C(=O)NC(C)(C)c1ccccc1`, the inhibition stood at 44% on Beta-secretase 1 [1] and 88% on Beta-secretase 1 [2].

Take `CC(C)[C@H](NC(=O)[C@@H](N)CNC(=O)c1cc(O)ccc1O)C(=O)N[C@@H](CC1CCCCC1)C(=O)N[C@@H](Cc1ccccc1)[C@@H](O)C(=O)NC1(c2ccccc2)CCCCC1`: the inhibition at Beta-secretase 1 [1] amounted to 46%; on Beta-secretase 1 [2], 87%.

For the compound `CC(C)C[C@H](NC(=O)[C@@H](NC(=O)[C@@H](N)CNC(=O)c1cc(O)ccc1O)C(C)C)C(=O)N[C@@H](Cc1ccccc1)[C@@H](O)C(=O)NC1(c2ccccc2)CCN(Cc2ccccc2)CC1`, on Beta-secretase 1 [2], the inhibition was determined as 59%.

Turning to `CC(C)C[C@H](NC(=O)[C@@H](NC(=O)[C@@H](N)CNC(=O)c1[nH]c(=O)[nH]c(=O)c1F)C(C)C)C(=O)N[C@@H](Cc1ccccc1)[C@@H](O)C(=O)N[C@H](C)c1ccccc1`, the inhibition at Beta-secretase 1 [1] came to 81%; at Beta-secretase 1 [2] it was 98%. Besides, on Beta-secretase 1 [3], the IC50 came to 0.0348 µM.

Regarding `CC(C)[C@H](NC(=O)[C@@H](N)CNC(=O)c1[nH]c(=O)[nH]c(=O)c1F)C(=O)N[C@@H](CC1CCCCC1)C(=O)N[C@@H](Cc1ccccc1)[C@@H](O)C(=O)NC1(c2ccccc2)CCCC1`, the inhibition at Beta-secretase 1 [1] was determined as 84%; at Beta-secretase 1 [2], 98%. In addition, the IC50 on Beta-secretase 1 [3] was 0.029 µM.

Take `CC(C)C[C@H](NC(=O)[C@@H](NC(=O)[C@@H](N)CNC(=O)c1[nH]c(=O)[nH]c(=O)c1F)C(C)C)C(=O)N[C@@H](Cc1ccccc1)[C@@H](O)C(=O)NC1(c2ccccc2)CCN(Cc2ccccc2)CC1`: the inhibition at Beta-secretase 1 [1] came to 59%; at Beta-secretase 1 [2], 93%.

In the case of `CC(C)C[C@H](NC(=O)[C@@H](NC(=O)[C@@H](N)CNC(=O)c1[nH]c(=O)[nH]c(=O)c1F)C(C)C)C(=O)N[C@@H](Cc1ccccc1)[C@@H](O)C(=O)NC(C)(C)c1ccccc1`, the inhibition on Beta-secretase 1 [1] turned out to be 83%; at Beta-secretase 1 [2], 98%. Moreover, the concentration for half-maximal inhibition (IC50) at Beta-secretase 1 [3] was determined as 0.027 µM.

On to `CC(C)C[C@H](NC(=O)[C@@H](NC(=O)[C@@H](N)CNC(=O)c1cc(O)ccc1O)C(C)C)C(=O)N[C@@H](Cc1ccccc1)[C@@H](O)C(=O)NC1(c2ccccc2)CCCCC1`, for which the inhibition amounted to 43% on Beta-secretase 1 [1] and 86% on Beta-secretase 1 [2].

On to `CC(C)C[C@H](NC(=O)[C@@H](NC(=O)[C@@H](N)CNC(=O)c1[nH]c(=O)[nH]c(=O)c1F)C(C)C)C(=O)N[C@@H](Cc1ccccc1)[C@@H](O)C(=O)N[C@@H](C)c1ccccc1`, for which the inhibition turned out to be 83% on Beta-secretase 1 [1] and 99% on Beta-secretase 1 [2]. Further, the half-maximal inhibitory concentration (IC50) on Beta-secretase 1 [3] was found to be 0.0204 µM.

Regarding `CC(C)[C@H](NC(=O)[C@@H](N)CNC(=O)c1cc(O)ccc1O)C(=O)N[C@@H](CC1CCCCC1)C(=O)N[C@@H](Cc1ccccc1)[C@@H](O)C(=O)N[C@H](C)c1ccccc1`, the values for the inhibition on Beta-secretase 1 [1] and at Beta-secretase 1 [2] were 51% and 88%, respectively.

For `CC(C)C[C@H](NC(=O)[C@@H](NC(=O)[C@@H](N)CNC(=O)c1[nH]c(=O)[nH]c(=O)c1F)C(C)C)C(=O)N[C@@H](Cc1ccccc1)[C@@H](O)C(=O)NC1(c2ccccc2)CCCC1`, the figures for the inhibition at Beta-secretase 1 [1] and at Beta-secretase 1 [2] were 86% and 99%, respectively. Moreover, the IC50 at Beta-secretase 1 [3] was 0.0116 µM.

As for `CC(C)[C@H](NC(=O)[C@@H](N)CNC(=O)c1cc(O)ccc1O)C(=O)N[C@@H](CC1CCCCC1)C(=O)N[C@@H](Cc1ccccc1)[C@@H](O)C(=O)NC(C)(C)c1ccccc1`, the inhibition came to 49% at Beta-secretase 1 [1] and 89% on Beta-secretase 1 [2].

Consider `CC(C)C[C@H](NC(=O)[C@@H](NC(=O)[C@@H](N)CNC(=O)c1cc(O)ccc1O)C(C)C)C(=O)N[C@@H](Cc1ccccc1)[C@@H](O)C(=O)N[C@@H](C)c1ccccc1`, for which the inhibition was found to be 47% at Beta-secretase 1 [1] and 88% at Beta-secretase 1 [2].

Regarding `CC(C)[C@H](NC(=O)[C@@H](N)CNC(=O)c1[nH]c(=O)[nH]c(=O)c1F)C(=O)N[C@@H](CC1CCCCC1)C(=O)N[C@@H](Cc1ccccc1)[C@@H](O)C(=O)N[C@@H](C)c1ccccc1`, the values for the inhibition on Beta-secretase 1 [1] and at Beta-secretase 1 [2] were 80% and 98%, respectively. For the same compound, the IC50 on Beta-secretase 1 [3] was found to be 0.0242 µM.

Regarding `CC(C)[C@H](NC(=O)[C@@H](N)CNC(=O)c1[nH]c(=O)[nH]c(=O)c1F)C(=O)N[C@@H](CC1CCCCC1)C(=O)N[C@@H](Cc1ccccc1)[C@@H](O)C(=O)N[C@H](C)c1ccccc1`, the results for the inhibition at Beta-secretase 1 [1] and on Beta-secretase 1 [2] were 79% and 98%, respectively. For the same compound, the IC50 at Beta-secretase 1 [3] was 0.0396 µM.

`CC(C)C[C@H](NC(=O)[C@@H](NC(=O)[C@@H](N)CNC(=O)c1cc(O)ccc1O)C(C)C)C(=O)N[C@@H](Cc1ccccc1)[C@@H](O)C(=O)N[C@H](C)c1ccccc1`: the inhibition was determined as 44% at Beta-secretase 1 [1] and 87% on Beta-secretase 1 [2].

For the compound `CC(C)[C@H](NC(=O)[C@@H](N)CNC(=O)c1cc(O)ccc1O)C(=O)N[C@@H](CC1CCCCC1)C(=O)N[C@@H](Cc1ccccc1)[C@@H](O)C(=O)N[C@@H](C)c1ccccc1`, the inhibition on Beta-secretase 1 [1] stood at 54%; on Beta-secretase 1 [2], 89%.

Consider `CC(C)[C@H](NC(=O)[C@@H](N)CNC(=O)c1[nH]c(=O)[nH]c(=O)c1F)C(=O)N[C@@H](CC1CCCCC1)C(=O)N[C@@H](Cc1ccccc1)[C@@H](O)C(=O)NC(C)(C)c1ccccc1`, for which the inhibition came to 78% at Beta-secretase 1 [1] and 98% on Beta-secretase 1 [2]. Moreover, the IC50 at Beta-secretase 1 [3] was determined as 0.0319 µM.

Turning to `CC(C)C[C@H](NC(=O)[C@@H](NC(=O)[C@@H](N)CNC(=O)c1[nH]c(=O)[nH]c(=O)c1F)C(C)C)C(=O)N[C@@H](Cc1ccccc1)[C@@H](O)C(=O)NC1(c2ccccc2)CCCCC1`, the figures for the inhibition at Beta-secretase 1 [1] and on Beta-secretase 1 [2] were 85% and 98%, respectively. Further, the IC50 at Beta-secretase 1 [3] came out at 0.0248 µM.

As for `CC(C)[C@H](NC(=O)[C@@H](N)CNC(=O)c1[nH]c(=O)[nH]c(=O)c1F)C(=O)N[C@@H](CC1CCCCC1)C(=O)N[C@@H](Cc1ccccc1)[C@@H](O)C(=O)NC1(c2ccccc2)CCN(Cc2ccccc2)CC1`, the inhibition at Beta-secretase 1 [1] came to 64%; at Beta-secretase 1 [2], 95%.

`CC(C)[C@H](NC(=O)[C@@H](N)CNC(=O)c1cc(O)ccc1O)C(=O)N[C@@H](CC1CCCCC1)C(=O)N[C@@H](Cc1ccccc1)[C@@H](O)C(=O)NC1(c2ccccc2)CCCC1`: the inhibition worked out at 58% at Beta-secretase 1 [1] and 89% on Beta-secretase 1 [2].

For the compound `CC(C)C[C@H](NC(=O)[C@@H](NC(=O)[C@@H](N)CNC(=O)c1cc(O)ccc1O)C(C)C)C(=O)N[C@@H](Cc1ccccc1)[C@@H](O)C(=O)NC1(c2ccccc2)CCCC1`, the inhibition is 58% at Beta-secretase 1 [1] and 90% at Beta-secretase 1 [2].

On to `CC(C)[C@H](NC(=O)[C@@H](N)CNC(=O)c1cc(O)ccc1O)C(=O)N[C@@H](CC1CCCCC1)C(=O)N[C@@H](Cc1ccccc1)[C@@H](O)C(=O)NC1(c2ccccc2)CCN(Cc2ccccc2)CC1`, for which the inhibition on Beta-secretase 1 [2] is 57%.

Regarding `CC(C)[C@H](NC(=O)[C@@H](N)CNC(=O)c1[nH]c(=O)[nH]c(=O)c1F)C(=O)N[C@@H](CC1CCCCC1)C(=O)N[C@@H](Cc1ccccc1)[C@@H](O)C(=O)NC1(c2ccccc2)CCCCC1`, the inhibition on Beta-secretase 1 [1] was 77%; at Beta-secretase 1 [2], 97%. In addition, at Beta-secretase 1 [3], the IC50 was 0.0406 µM.

Values taken from ChEMBL document CHEMBL1817649, “Structure-guided design and synthesis of P1' position 1-phenylcycloalkylamine-derived pentapeptidic BACE1 inhibitors” (Bioorg Med Chem, 2011).
